Beta2AR agonist: human beta-2 adrenergic receptor agonism by FAP; P07550; Am2.2-beta2AR cells, FAP receptor internalization, flow cytometry; response, % (concentration not given with the values); 340,000 tested, 0.43% active;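 active means response above a set limit, near 3 SD of response in nonfluorescent compounds, cut at about 42% in these data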
NOD2-RIPK2 inh: inhibitors of human NOD2-RIPK2 interaction. AID 624267. O43353. 360,000 tested, 0.38% active. CHO BLA complementation NOD2-RIPK2, CCF4 ratio. inhibition, % at 4.98 µM; in the data active means inhibition above about 21%;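 further: 0% = vehicle only and 100% = reference blocker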
TLR9-MyD88 inh: TLR9-MyD88 interaction inhibition. Q9NR96+Q99836. inhibition, % at 4.98 µM. CHO BLA complementation TLR9-MyD88, CCF4 FRET ratio. 340,000 tested, 0.21% active;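 active means inhibition above the mean over all tested compounds plus 3 SD, cut at about 21% in these data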;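 further: 0% = DMSO only wells and 100% = clavulanate BLA inhibitor control wells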
Target sequence (Q99836 whole entry, looked up): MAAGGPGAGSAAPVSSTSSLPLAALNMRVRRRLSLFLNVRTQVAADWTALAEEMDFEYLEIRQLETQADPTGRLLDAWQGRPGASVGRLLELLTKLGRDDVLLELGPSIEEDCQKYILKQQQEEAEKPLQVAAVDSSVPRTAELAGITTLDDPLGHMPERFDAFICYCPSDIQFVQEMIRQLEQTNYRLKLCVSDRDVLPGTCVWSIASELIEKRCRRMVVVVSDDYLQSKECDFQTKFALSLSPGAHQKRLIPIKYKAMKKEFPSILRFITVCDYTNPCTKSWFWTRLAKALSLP
Target sequence (Q9NR96 whole entry, looked up): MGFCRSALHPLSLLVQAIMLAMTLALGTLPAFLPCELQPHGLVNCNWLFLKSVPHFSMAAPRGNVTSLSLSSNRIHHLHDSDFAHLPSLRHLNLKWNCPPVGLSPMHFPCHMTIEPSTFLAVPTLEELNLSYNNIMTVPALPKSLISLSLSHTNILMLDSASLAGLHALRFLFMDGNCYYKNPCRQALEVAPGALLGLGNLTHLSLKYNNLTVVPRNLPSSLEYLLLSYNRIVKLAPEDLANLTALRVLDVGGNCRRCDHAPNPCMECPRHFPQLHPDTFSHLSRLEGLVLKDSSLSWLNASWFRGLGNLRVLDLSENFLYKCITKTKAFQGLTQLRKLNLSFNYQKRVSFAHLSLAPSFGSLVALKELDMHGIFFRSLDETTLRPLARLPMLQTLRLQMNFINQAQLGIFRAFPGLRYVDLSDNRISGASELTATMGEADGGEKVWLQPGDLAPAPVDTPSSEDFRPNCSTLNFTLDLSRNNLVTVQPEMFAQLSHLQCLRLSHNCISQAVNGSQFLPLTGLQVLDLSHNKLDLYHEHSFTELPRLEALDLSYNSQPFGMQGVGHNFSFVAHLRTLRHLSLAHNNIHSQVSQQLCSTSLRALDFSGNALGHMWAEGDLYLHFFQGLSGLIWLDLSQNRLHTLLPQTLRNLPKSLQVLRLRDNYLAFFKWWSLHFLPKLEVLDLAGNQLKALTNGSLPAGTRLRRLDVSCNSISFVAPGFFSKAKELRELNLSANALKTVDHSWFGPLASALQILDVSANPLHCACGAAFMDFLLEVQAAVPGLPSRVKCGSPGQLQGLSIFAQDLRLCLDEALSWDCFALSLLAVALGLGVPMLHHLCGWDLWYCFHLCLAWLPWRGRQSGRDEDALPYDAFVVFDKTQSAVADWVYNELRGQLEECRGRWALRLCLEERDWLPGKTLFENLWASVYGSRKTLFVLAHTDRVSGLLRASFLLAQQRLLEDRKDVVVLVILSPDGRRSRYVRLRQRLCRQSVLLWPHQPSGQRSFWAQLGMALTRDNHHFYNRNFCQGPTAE
ABHD5-PLIN5 inh: blocks binding of human ABHD5 to perilipin-5. Split G. princeps luciferase complementation, luminescence, 4 h. inhibition, % at 4 µM. 360,000 tested, 0.78% active. AID 602281;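 active means inhibition above the mean inhibition across every tested compound plus 3 SD, cut at about 22% in these data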;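 further: 0% = DMSO only wells and the 100% control is not disclosed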
Dynein cargo inh: dynein cargo transport inhibition | 3617.4 mouse cells, GR-EGFP nuclear translocation imaging; test concentration mostly 20 µM; stimulated with dexamethasone, 1 µM; active compounds read low | z-score, hits read low | 220,000 tested, 0.47% active | AID 1381;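 active means plate z-score of nuclear minus cytoplasmic receptor signal below a set negative limit, without overly bright fluorescence or cell loss, cut at about -3.5 in these data, passing the limit was not always enough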;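 further: z-score of nuclear minus cytoplasmic ring GR-EGFP intensity difference per well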
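Schedule: 48 h induction, then 1 h compound, then 30 min agonist, 37 °C. Buffer or medium: tetracycline-free induction medium containing charcoal-stripped FBS. Reagent: 1.0 µM final dexamethasone stimulus. Evaluation: nuclear versus cytoplasmic GR-EGFP signal, averaged per well. Signal: high-content fluorescence imaging after fixation.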
TLR4 MyD88 comp: TLR4-MyD88 interaction inhibition in cells; O00206+Q99836; HeLa CL3-4 TLR4/MyD88 BLA complementation, FRET ratio; inhibition, % at 8.4 µM; 200,000 tested, 0.18% active; AID 861; in the data active means inhibition above about 25%;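 further: 0% = vehicle and 100% = reference inhibitor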
Dynein inh conf: dynein cargo transport inhibition, confirmation; shares compounds with Dynein cargo inh; calls only at 20 µM; 1,000 tested, 69% active; 3617.4 GR-EGFP nuclear translocation imaging, dexamethasone-induced;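 active means inhibition of receptor movement into the nucleus at or above a set limit in both runs, with normal cell brightness and cell count; inconclusive means limit reached in only one run, brightness and count normal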;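 further: dexamethasone at 1 µM final in well for 30 min; nuclear minus cytoplasmic GR-EGFP mean intensity difference in channel 2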
Active calls of the source: *; i = inactive; ? = inconclusive; · = not tested or not shown; + = active, no number. Sampled rows, rich in hits. Any-hit rate of the full collection: about 1.6%.

SMILES | Beta2AR agonist | NOD2-RIPK2 inh | TLR9-MyD88 inh | ABHD5-PLIN5 inh | Dynein cargo inh | TLR4 MyD88 comp | Dynein inh conf
COc1ccc(-c2cc(C(F)(F)F)nc(S(=O)(=O)CCCC(=O)Nc3cccc(O)c3)n2)cc1OC | · | -4 | · | 23* | -5.6* | 12 | +
Cc1ccc(C2=NOC(=O)/C2=C\c2ccc(C)o2)cc1 | 56* | -4 | -12 | 7 | -5.7* | · | +
CCC1(C)CC2(CCCN(CCC(=O)c3ccccc3)C2)CCO1 (configuration not stated) | 8 | -7 | 12 | 0 | -3.8* | -13 | i
Cc1ccc(NC(=S)N(CCCN2CCCC2)Cc2cccn2Cc2ccc(Cl)cc2)cc1C | 36 | 14 | 4 | 14 | -1.2 | -10 | ·
O=S1(=O)CC=C(CSC(=S)NC2CCS(=O)(=O)C2)C1 (configuration not stated) | 18 | -13 | 12 | -30 | -4.8* | 3 | +
Cc1ccc(Cn2ncc(Cl)c(Cl)c2=O)cc1 | 20 | 8 | 7 | 6 | -3.3 | 6 | ·
Cn1c(SCC(=O)NNC(=S)Nc2ccccc2)nnc1-c1ccccc1 | -1 | 0 | 8 | -1 | 0.3 | · | ·
COc1ccc(N(C(=O)CCl)C(C(=O)NCCc2ccccc2)c2cccs2)cc1 (configuration not stated) | 41 | 6 | 3 | 13 | -5.3* | 10 | +
CCN(Cc1ccc(OC)c(F)c1)C(=O)CCl | 1 | -7 | -9 | -3 | -4.3* | -6 | ?
O=C(CCN1CCN(c2ccccc2F)CC1)c1ccc(Br)cc1 | -3 | 4 | 5 | 20 | -4.3* | 1 | i
CC1CCN(C(=O)c2ccc3c(Cl)c4c(nc3c2)CCCC4)CC1 | -5 | 6 | 1 | 4 | -6* | 14 | +
CC(C)C(C(=O)NCc1ccccc1)N(C)Cc1ccc(Cl)c(Cl)c1 (configuration not stated) | · | -12 | · | -2 | · | · | ·
COC(CN(C(=O)CCl)C(C(=O)NC1CCCCC1)c1ccc(Cl)cc1)OC (configuration not stated) | 1 | -3 | -6 | 0 | -4.1* | 4 | +
COCCCNC(=O)c1ccc2c3c(onc13)-c1ccccc1C2=O | 23 | -5 | -9 | -11 | -4.9* | · | +
Clc1ccc(N=c2ssnc2Cl)nc1 | 14 | 1 | 8 | -14 | -3.5* | 0 | i
O=[N+]([O-])c1ccc(N/N=C/c2ccc[nH]2)cc1 | 9 | 13 | 7 | 10 | -11 | 16 | +
CCN1C(=O)/C(=C\C(=O)c2cccs2)c2cc(Br)ccc21 | 3 | -3 | 11 | 6 | -1.5 | 6 | ·
Cc1nc([N+](=O)[O-])c(Br)n1CC(=O)c1cccc([N+](=O)[O-])c1 | 8 | 0 | -5 | 7 | -5.5* | 0 | +
CC1(Cc2ccccc2Cl)C(=O)Nc2ccc(OC(F)(F)F)cc21 (configuration not stated) | · | 2 | · | -1 | · | · | ·
CCCN1C(=O)/C(=C\c2ccncc2)SC1=Nc1ccccc1 | 7 | -1 | -3 | 7 | -4.4* | -3 | i
OCCCN=c1cc(-c2ccccc2)oc2ccc(Cl)cc12 | -19 | -3 | -10 | -1 | -0.57 | 11 | ·
COc1ccc(C(=O)/C=C/C(=O)N(CC(=O)NC2CCCCC2)Cc2ccccc2OC)c(O)c1 | 95* | 0 | 8 | 3 | -4.5* | 2 | +
N#C/C(=C\c1cn(Cc2ccccc2)c2ccccc12)C(=O)NCc1ccco1 | -17 | -2 | -5 | 7 | 0.48 | 2 | ·
CN(C)CCNC(=O)c1sc2nc(-c3ccccc3)cc(C(F)(F)F)c2c1N | -37 | 17 | 10 | -2 | · | · | ·
O=C(Nc1ccc(Br)cc1)c1cccc(S(=O)(=O)Nc2ccccn2)c1 | -1 | -9 | -10 | 2 | · | · | ·
SMILES | Beta2AR agonist | NOD2-RIPK2 inh | TLR9-MyD88 inh | ABHD5-PLIN5 inh | Dynein cargo inh | TLR4 MyD88 comp | Dynein inh conf
CNc1ccc(/C=C2\COc3ccccc3C2=O)cc1[N+](=O)[O-] | 4 | -9 | 6 | 3 | 0.7 | 3 | ·
Cc1ccc(S(=O)(=O)Nc2ccccc2-c2ccccc2NS(=O)(=O)c2ccc(C)cc2)cc1 | 10 | -1 | 3 | -12 | -0.047 | 4 | ·
O=C1C(Cl)=C(NCCCO)C(=O)c2ccccc21 | 2 | 1 | -3 | -16 | -0.18 | 8 | ·
CCCC1NC(=O)c2cccnc2-n2c1nc1ccc(C)cc1c2=O (configuration not stated) | · | 11 | -5 | -5 | · | · | ·
CCCCCCN1C=CC(=C/C=C(\C#N)C(=O)OCC)C=C1 | -88 | -3 | -2 | 11 | -3.8 | 8 | ?
Cc1ccc(NC(=O)c2ncn(CCCNCCCN(C)C)n2)cc1C | -3 | -1 | 8 | -4 | · | · | ·
C[C@@H]1CN([C@@H](C)CO)C(=O)c2cc(NC(=O)C3CCCCC3)ccc2O[C@@H](C)CCCCO[C@H]1CN(C)S(=O)(=O)c1ccc(Cl)cc1 | · | 0 | 3 | -3 | · | · | ·
CCOC(=O)Cn1nnnc1CN(Cc1ccc(OC)cc1)Cc1cc2cc(C)ccc2[nH]c1=O | 39 | -9 | -4 | 3 | -0.56 | -5 | ·
O=S(=O)(c1ccccc1)C(Br)S(=O)(=O)c1ccccc1 | · | -1 | -6 | 2 | · | · | ·
CCOC(=O)C(C)(C)Sc1ncnc2nc[nH]c12 | 10 | -3 | 14 | -3 | 0.28 | 13 | ·
CC1(C)C(=O)Nc2ccccc2N1C(=O)Cn1ncc(Cl)c(Cl)c1=O | -2 | -4 | 5 | 3 | -6.3* | · | +
Cc1ccc(S(=O)(=O)N(C)C[C@H]2OCCCC[C@H](C)Oc3ccc(NC(=O)Nc4cccc5ccccc45)cc3C(=O)N([C@@H](C)CO)C[C@H]2C)cc1 | · | -8 | -4 | 8 | · | · | ·
O=C(O)CC1CCC(=C(Cl)Cl)C1 (configuration not stated) | 25 | -5 | 6 | 4 | -4.8* | 4 | i
CCCS(=O)(=O)NC(=O)C1(C)CCN(C(=O)c2cncc(Br)c2)C1 (configuration not stated) | · | 12 | · | 4 | · | · | ·
Cc1c(C#N)c(NC(=O)CCl)n(Cc2cccs2)c1C | 13 | 2 | -1 | -4 | -5.2* | -5 | +
CCOc1nc(C#N)nc(N2CCCCC2)n1 | -1 | -8 | -3 | -5 | -3.5* | 16 | +
COCCCN(C(=O)C1=COCCO1)c1c(N)n(Cc2ccccc2)c(=O)[nH]c1=O | · | -1 | -1 | -3 | · | · | ·
O=C(NCc1ccccn1)[C@@H]1CCCN1C(=O)[C@@H]1CCCN1C(=O)c1c(F)cccc1F | · | -2 | · | -1 | · | · | ·
CCCC(=O)Nc1ccc2c(c1)nc(CCN1CCC(C)CC1)n2C | · | -2 | 1 | 5 | · | · | ·
FC(F)(F)c1ccc(CSc2nccn2-c2ccccc2)cc1 | -3 | -5 | -10 | -1 | -0.11 | 6 | ·
